Key:
[1] = test system: ASI(-)RyR1-expressing dyspedic myotubes; test: Intracellular Ca2+ measurement; assay type: cell-based, mice; details: 500μM, 45s application (Fig. 2)
Method in brief: (§1)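 RyR1-null mouse myotubes in primary culture; nuclear cDNA injection where applicable, expressing cells marked by co-injected cherry red cDNA (0.005μg/μl). Loaded 25min at room temperature with 5μM fura-FF AM in HEPES Ringer's, pH7.4. Ratio 340/380nm (510nm emission) every 350ms. Sequence: 500μM 4-cmc for 45s, 60s wash, zero-Ca²⁺ ICE for 120s, then 10mM Ca²⁺ plus 10μM ionomycin. Peak responses compared by ANOVA/Dunnett's test.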

[2] = test system: ASI(+)RyR1-expressing dyspedic myotubes; test: Intracellular Ca2+ measurement; assay type: cell-based, mice; details: 500μM, 45s application (Fig. 2)
Method in brief: as §1

[3] = test system: non-expressing dyspedic (RyR1-null) myotubes; test: Intracellular Ca2+ measurement; assay type: cell-based, mice; details: 500μM (Fig. 2B)
Method in brief: as §1

[4] = test system: native skeletal muscle RyR1; test: [3H]ryanodine binding to SR vesicles; assay type: biochemical; details: for Ryanodine binding: mean ±SEM, SEM
[5] = low to moderate affinity Ca2+ dye; stated property, no reference given; cited from earlier work
[6] = test system: native skeletal muscle RyR1; test: Ca2+ release from SR vesicles; assay type: biochemical
Method in brief: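 SR vesicles in 100mM KH₂PO₄ (pH7), 4mM MgCl₂, 1mM Na₂ATP, 0.5mM antipyrylazo III; extravesicular Ca²⁺ followed as OD at 710nm. Additions in sequence: 1μM thapsigargin, then peptide, then 5μM ruthenium red, then 1.5μg/ml A23187. n=3; paired or unpaired Student's t-test, P<0.05.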

native RyR1 = test: Single channel recording in lipid bilayers; assay type: biochemical; details: for effect on RyR1 channel activity (open probability), in words: n=3 (Fig. 6)
Method in brief: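 Native RyR1 vesicles fused into lipid bilayers. After incorporation, cis contained 230mM CsCH₃O₃S, 20mM CsCl, 10mM TES, 500mM mannitol, 100μM free Ca²⁺, pH7.4; trans was made symmetrical at 230mM CsCH₃O₃S. Potential alternated between -40 and +40mV every 30s. Open probability from one to two 30s periods, with threshold ~20% of maximal conductance. Control, then 100μM peptide; n=3.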

[7] = substance alone, 10μM Ca2+, versus control, n=3 (Fig. 5A, 7)

Cc1cc(O)ccc1Cl [4-cmc, 4-chloro-m-cresol]
effect on intracellular Ca2+, in words [1]: rapid increase | effect on intracellular Ca2+, in words [2]: rapid increase | effect on intracellular Ca2+, in words [3]: not in non-expressing dyspedic myotubes

Cn1c(=O)c2c(ncn2C)n(C)c1=O [Caffeine, caffeine, reference compound]
effect on [3H]ryanodine binding, in words [4, 7]: significantly increases

CC(=O)OCOC(=O)CN(CC(=O)OCOC(C)=O)c1cc2oc(-c3ncc(C(=O)OCOC(C)=O)o3)cc2cc1OCCOc1c(N(CC(=O)OCOC(C)=O)CC(=O)OCOC(C)=O)ccc(F)c1F [fura-FF]
Kd [5]: 5.5 µM

^3471TADSKSKMAK-----------SGGSDQERTAAKLRG^3500 [ASI(mutant)]
effect on Ca2+ release from SR vesicles, in words ([6]; 10μM peptide, n=3 (Fig. 5E)): did not increase | effect on initial Ca2+ release from SR vesicles, in words ([6]; 100μM peptide, n=3 (Fig. 5C-E)): small increase | effect on channel activity, in words (native RyR1; data not shown): no effect | effect on [3H]ryanodine binding, in words [4, 7]: only marginally increased

^3471TADSKSKMAK-----------SGGSDQERTKKKRRG^3500 [ASI(-)]
effect on Ca2+ release from SR vesicles, in words ([6]; initial rate, peptide minus thapsigargin, n=3 (Fig. 5B&E)): significantly increased | effect on RyR1 channel activity (open probability), in words (native RyR1; +40mV, 100μM peptide): significant inhibition | effect on RyR1 channel activity (open probability), in words (native RyR1; -40mV): significant activation | effect on [3H]ryanodine binding if channels first activated by 100μM peptide A, in words ([4]; 10μM Ca2+, competition (Fig. 7A&B)): failed to significantly increase | [3H]ryanodine binding achievable ([4]; 10μM caffeine plus 100μM peptide, 10μM Ca2+ (Fig. 7C)): > 250 % control | effect on [3H]ryanodine binding, in words ([4]; 100μM peptide, [Ca2+] ≥10μM, n=3 (Fig. 8A)): significantly increased | Ryanodine binding ([4]; 500μM ASI(-) plus 100μM DP4): 339±32 % control | Ryanodine binding ([4]; 500μM peptide alone, SR vesicles, 37°C, 15nM [3H]ryanodine): 190±1 % of control | effect on [3H]ryanodine binding, in words [4, 7]: significantly increased
